ChEMBL document CHEMBL5625188, “Exploring diverse reactive warheads for the design of SARS-CoV-2 main protease inhibitors” (Eur J Med Chem, 2023)

Legend:
[1] = target: T1, Replicase polyprotein 1ab (Severe acute respiratory syndrome coronavirus 2, UniProt P0DTD1); test: Inhibition of MPro of SARS CoV-2 BetaCoV/Wuhan/WIV04/2019 preincubated for 30 mins followed by substrate addition measured for 1 hr by FRET assay
[2] = Cytotoxicity against African green monkey Vero cells incubated for 5 days by neutral red uptake assay; type: toxicity, cell-based; details: chlorocebus sabaeus, time 5 day; for CC50: vero, 120 h; for CC50 at 120 h: Vero cells
Method in brief: (§1)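 Vero E6 cells were kept in DMEM with 5% heat-inactivated FBS at 37 °C, 5% CO2, and seeded at 80,000 cells/mL. Neutral red uptake used 40 μg/mL dye for 2–4 h, read at 540 nm. CC50 came from a variable-slope dose-response fit.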

[3] = Cytotoxicity against human Calu-3 cells infected with SARS CoV-2 USA-WA1/2020 clinical isolate assessed as reduction in cell viability incubated for 48 hrs by imaging analysis; type: toxicity, cell-based
[4] = Cytotoxicity against African green monkey Vero cells; type: toxicity, cell-based; details: chlorocebus sabaeus; method in brief: as §1
[5] = target: T1, Replicase polyprotein 1ab; test: Inhibition of SARS-CoV-2 MPro
Method in brief: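 FRET substrate was added to 10 μM final. Fluorescence (ex 360, em 460 nm) was followed 1 h at 30 °C. Initial velocities came from linear regression of the first 15 min, giving % inhibition and IC50.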

[6] = target: T1, Replicase polyprotein 1ab; test: Inhibition of MPro of SARS CoV-2 BetaCoV/Wuhan/WIV04/2019 incubated for 2 hrs in presence of substrate by FRET assay
SARS-CoV-2 = test: Antiviral activity against SARS CoV-2 USA-WA1/2020 clinical isolate infected in human Calu-3 cells assessed as reduction in viral infection incubated for 48 hrs by imaging analysis; type: functional, organism-based; details: Severe acute respiratory syndrome coronavirus 2, USA-WA1/2020, Calu-3, 48 h

| Compound | IC50 [1] [µM] | other results |
| --- | --- | --- |
| C=CS(=O)(=O)N(c1ccc(-c2ccccc2)cc1)[C@@H](C(=O)N[C@@H](C)c1ccccc1)c1cccnc1 | 0.31 | CC50 [2]: 18.4 µM |
| COc1ccc(/C=C(\C#N)C(=O)N(c2ccc(-c3ccccc3)cc2)[C@@H](C(=O)N[C@@H](C)c2ccccc2)c2cccnc2)cc1 | – | CC50 [2]: > 100 µM; CC50 at 48 h [3]: > 100 µM |
| C#CC(=O)N(c1ccc(-c2ccccc2)cc1)[C@@H](C(=O)N[C@@H](C)c1ccccc1)c1cccnc1 | – | CC50 at 120 h [2]: 2.06 µM |
| C#CCN(c1ccc(-c2ccccc2)cc1)C(C(=O)N[C@@H](C)c1ccccc1)c1cccnc1 (stereo partly drawn) | > 20 | – |
| CCC#CC(=O)N(c1ccc(-c2ccccc2)cc1)C(C(=O)N[C@@H](C)c1ccccc1)c1cccnc1 (stereo partly drawn) | 1.65 | CC50 at 120 h [2]: 38.6 µM |
| C=C(NC(C)=O)C(=O)N(c1ccc(-c2ccccc2)cc1)C(C(=O)N[C@@H](C)c1ccccc1)c1cccnc1 (stereo partly drawn) | > 20 | – |
| C[C@H](NC(=O)C(c1cccnc1)N(C(=O)C1(C#N)CCN(C(=O)OC(C)(C)C)CC1)c1ccc(-c2ccccc2)cc1)c1ccccc1 (stereo partly drawn) | > 20 | – |
| C[C@H](NC(=O)C(c1cccnc1)N(C(=O)/C=C/Br)c1ccc(-c2ccccc2)cc1)c1ccccc1 (stereo partly drawn) | > 20 | – |
| C=C(C(=O)N(c1ccc(-c2ccccc2)cc1)C(C(=O)N[C@@H](C)c1ccccc1)c1cccnc1)c1ccccc1 (stereo partly drawn) | > 20 | – |
| C[C@H](NC(=O)[C@H](c1cccnc1)N(C(=O)C#CCCl)c1ccc(-c2ccccc2)cc1)c1ccccc1 | – | CC50 [2]: 2.2 µM |
| C[C@H](NC(=O)[C@H](c1cccnc1)N(C(=O)C#CCC#N)c1ccc(-c2ccccc2)cc1)c1ccccc1 | > 20 | – |
| C[C@H](NC(=O)C(c1cccnc1)N(C(=O)/C(C#N)=C/C1CC1)c1ccc(-c2ccccc2)cc1)c1ccccc1 (stereo partly drawn) | > 20 | – |
| C[C@H](NC(=O)C(c1cccnc1)N(C(=O)C(C#N)=C1CCCCC1)c1ccc(-c2ccccc2)cc1)c1ccccc1 (stereo partly drawn) | > 20 | – |
| C/C=C(\C)C(=O)N(c1ccc(-c2ccccc2)cc1)C(C(=O)N[C@@H](C)c1ccccc1)c1cccnc1 (stereo partly drawn) | > 20 | – |
| C#CCC(=O)N(c1ccc(-c2ccccc2)cc1)C(C(=O)N[C@@H](C)c1ccccc1)c1cccnc1 (stereo partly drawn) | 4.63 | – |
| COC(=O)/C=C/C(=O)N(c1ccc(-c2ccccc2)cc1)C(C(=O)N[C@@H](C)c1ccccc1)c1cccnc1 (stereo partly drawn) | 3.97 | CC50 at 120 h [2]: 8.9 µM |
| C=C(Br)C(=O)N(c1ccc(-c2ccccc2)cc1)C(C(=O)N[C@@H](C)c1ccccc1)c1cccnc1 (stereo partly drawn) | 4.26 | CC50 at 120 h [2]: < 3.9 µM |
| C=C(C)C(=O)N(c1ccc(-c2ccccc2)cc1)C(C(=O)N[C@@H](C)c1ccccc1)c1cccnc1 (stereo partly drawn) | > 20 | – |
| C=C(Cl)C(=O)N(c1ccc(-c2ccccc2)cc1)C(C(=O)N[C@@H](C)c1ccccc1)c1cccnc1 (stereo partly drawn) | – | CC50 [4]: < 10 µM |
| C[C@H](NC(=O)C(c1cccnc1)N(C(=O)C#CC(C)(C)O)c1ccc(-c2ccccc2)cc1)c1ccccc1 (stereo partly drawn) | 1.28 | CC50 at 120 h [2]: 19.1 µM |
| C[C@H](NC(=O)C(c1cccnc1)N(C(=O)C1=CC(=O)CC1)c1ccc(-c2ccccc2)cc1)c1ccccc1 (stereo partly drawn) | > 20 | – |
| C[C@H](NC(=O)C(c1cccnc1)N(C(=O)C#CC1CC1)c1ccc(-c2ccccc2)cc1)c1ccccc1 (stereo partly drawn) | 0.85 | CC50 [2]: 102 µM |
| CC(C)C#CC(=O)N(c1ccc(-c2ccccc2)cc1)C(C(=O)N[C@@H](C)c1ccccc1)c1cccnc1 (stereo partly drawn) | 4.19 | – |
| CCC(=O)C(=O)N(c1ccc(-c2ccccc2)cc1)C(C(=O)N[C@@H](C)c1ccccc1)c1cccnc1 (stereo partly drawn) | 3.81 | – |

| Compound | IC50 [1] [µM] | other results |
| --- | --- | --- |
| CC(C)=CC(=O)N(c1ccc(-c2ccccc2)cc1)C(C(=O)N[C@@H](C)c1ccccc1)c1cccnc1 (stereo partly drawn) | > 20 | – |
| C=CC(=O)N(c1ccc(-c2ccccc2)cc1)C(C(=O)N[C@@H](C)c1ccccc1)c1cccnc1 (stereo partly drawn) | – | IC50 [5]: > 20 µM |
| C[C@H](NC(=O)[C@@H](c1cccnc1)N(C(=O)C#CCC#N)c1ccc(-c2ccccc2)cc1)c1ccccc1 | 0.5 | CC50 at 120 h [2]: > 100 µM; Ki [6]: 345 nM; CC50 at 48 h [3]: > 100 µM; EC50 (SARS-CoV-2): 2920 nM |
| CC#CC(=O)N(c1ccc(-c2ccccc2)cc1)C(C(=O)N[C@@H](C)c1ccccc1)c1cccnc1 (stereo partly drawn) | – | CC50 at 120 h [2]: 18 µM |
| C[C@H](NC(=O)C(c1cccnc1)N(C(=O)/C=C/c1ccco1)c1ccc(-c2ccccc2)cc1)c1ccccc1 (stereo partly drawn) | 15.4 | – |
| C[C@H](NC(=O)C(c1cccnc1)N(C(=O)/C=C\I)c1ccc(-c2ccccc2)cc1)c1ccccc1 (stereo partly drawn) | > 20 | – |
| C#CC(=O)N(c1ccc(-c2ccccc2)cc1)[C@H](C(=O)N[C@@H](C)c1ccccc1)c1cccnc1 | – | CC50 at 120 h [2]: 2.8 µM |
| C=CS(=O)(=O)N(c1ccc(-c2ccccc2)cc1)[C@H](C(=O)N[C@@H](C)c1ccccc1)c1cccnc1 | 6.49 | – |
| CC(=O)/C=C/C(=O)N(c1ccc(-c2ccccc2)cc1)C(C(=O)N[C@@H](C)c1ccccc1)c1cccnc1 (stereo partly drawn) | 17 | – |
| C=C(F)C(=O)N(c1ccc(-c2ccccc2)cc1)C(C(=O)N[C@@H](C)c1ccccc1)c1cccnc1 (stereo partly drawn) | > 20 | – |
| C[C@H](NC(=O)C(c1cccnc1)N(C(=O)C#CC(C)(C)F)c1ccc(-c2ccccc2)cc1)c1ccccc1 (stereo partly drawn) | > 20 | – |
| C[C@H](NC(=O)C(c1cccnc1)N(C(=O)/C=C/C(=O)O)c1ccc(-c2ccccc2)cc1)c1ccccc1 (stereo partly drawn) | 12.4 | CC50 at 120 h [2]: > 250 µM |
| C[C@H](NC(=O)C(c1cccnc1)N(C(=O)C1(C#N)CC1)c1ccc(-c2ccccc2)cc1)c1ccccc1 (stereo partly drawn) | > 20 | – |
| C[C@H](NC(=O)C(c1cccnc1)N(C(=O)C(=O)N1CCN(C)CC1)c1ccc(-c2ccccc2)cc1)c1ccccc1 (stereo partly drawn) | > 20 | – |
| C=C(C(=O)N(c1ccc(-c2ccccc2)cc1)C(C(=O)N[C@@H](C)c1ccccc1)c1cccnc1)C(F)(F)F (stereo partly drawn) | 4.36 | CC50 at 120 h [2]: < 3.9 µM |
| C[C@H](NC(=O)C(c1cccnc1)N(C(=O)C1=CCCCC1)c1ccc(-c2ccccc2)cc1)c1ccccc1 (stereo partly drawn) | > 20 | – |
| C[C@H](NC(=O)[C@@H](c1cccnc1)N(C(=O)C#CCCl)c1ccc(-c2ccccc2)cc1)c1ccccc1 | – | CC50 [2]: 2 µM |
| C#CCCC(=O)N(c1ccc(-c2ccccc2)cc1)C(C(=O)N[C@@H](C)c1ccccc1)c1cccnc1 (stereo partly drawn) | > 20 | – |
| C[C@H](NC(=O)C(c1cccnc1)N(C(=O)C(F)(F)S(=O)(=O)F)c1ccc(-c2ccccc2)cc1)c1ccccc1 (stereo partly drawn) | > 20 | – |
| CC(C)/C=C(\C#N)C(=O)N(c1ccc(-c2ccccc2)cc1)C(C(=O)N[C@@H](C)c1ccccc1)c1cccnc1 (stereo partly drawn) | > 20 | – |
| C[C@H](NC(=O)C(c1cccnc1)N(C(=O)C1(C#N)CCOCC1)c1ccc(-c2ccccc2)cc1)c1ccccc1 (stereo partly drawn) | > 20 | – |
| CO/C=C/C(=O)N(c1ccc(-c2ccccc2)cc1)C(C(=O)N[C@@H](C)c1ccccc1)c1cccnc1 (stereo partly drawn) | > 20 | – |
| C[C@H](NC(=O)C(c1cccnc1)N(C(=O)/C=C/Cl)c1ccc(-c2ccccc2)cc1)c1ccccc1 (stereo partly drawn) | > 20 | – |
| CCC(CC)COC(=O)[C@H](C)N[P@](=O)(OC[C@H]1O[C@@](C#N)(c2ccc3c(N)ncnn23)[C@H](O)[C@@H]1O)Oc1ccccc1 [REMDESIVIR] | – | CC50 at 120 h [2]: > 10 µM; CC50 at 48 h [3]: > 10 µM; EC50 (SARS-CoV-2): 170 nM |
